Legend:
[1] = Cytotoxicity against human Ect1 cells assessed as reduction in cell viability by MTT assay; assay type: cell-based
Outline: (§1)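 MTT viability assay in Ect1/E6E7 normal ectocervical epithelial cells, with the test agent alone (0 Gy) or combined with 4 Gy X-rays. IC50 values are in μM.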

HeLa [2] = experiment: Antiproliferative activity against human HeLa cells assessed as reduction in cell viability preincubated for 12 hrs followed by 4 Gy irradiation and measured after 60 hrs by MTT assay; assay type: functional, cell-based; settings: light or radiation study
Outline: (§2)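 MTT viability assay in HeLa cancer cells, with the test agent alone (0 Gy) or combined with 4 Gy X-rays. IC50 values are in μM. Sensitivity enhancement ratio = IC50(0 Gy)/IC50(4 Gy).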

HeLa [3] = experiment: Antiproliferative activity against human HeLa cells assessed as reduction in cell viability incubated for 12 hrs by MTT assay; assay type: functional, cell-based; outline: as §2
[4] = Cytotoxicity against human Ect1 cells assessed as reduction in cell viability in presence of 4 Gy irradiation by MTT assay; assay type: cell-based; settings: light or radiation study; outline: as §1
Dihydrofolate reductase = biological target: T1, Dihydrofolate reductase (Homo sapiens, UniProt P00374); experiment: Inhibition of recombinant human DHFR using dihydrofolate as substrate in presence of NADPH
T1 sequence (P00374 whole entry): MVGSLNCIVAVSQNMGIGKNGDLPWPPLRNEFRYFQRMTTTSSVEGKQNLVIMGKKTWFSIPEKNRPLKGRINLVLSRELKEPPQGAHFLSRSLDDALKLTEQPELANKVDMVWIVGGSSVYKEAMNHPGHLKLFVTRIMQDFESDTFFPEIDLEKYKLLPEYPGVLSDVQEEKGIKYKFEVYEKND

[5] = Safety index, ratio of IC50 for cytotoxicity against human Ect1/E6E7 cells assessed as reduction in cell viability in presence of 4 Gy irradiation by MTT assay to antiproliferative activity against human HeLa cells assessed as reduction in cell viability preincubated for 12 hrs followed by 4 Gy irradiation and measured after 60 hrs by MTT assay; assay type: toxicity, cell-based; settings: Ect1/E6E7 cells versus HeLa cells, read-out: Ratio IC50
Outline: (§3)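 MTT viability assay on Ect1/E6E7 normal ectocervical cells and HeLa cells, with 0 or 4 Gy X-rays. SER = IC50(0 Gy)/IC50(4 Gy) in the same line; safe index SI4 = IC50 Ect1/E6E7 + 4 Gy divided by IC50 HeLa + 4 Gy.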

[6] = Ratio of IC50 for cytotoxicity against human Ect1 cells assessed as reduction in cell viability by MTT assay to cytotoxicity against human Ect1 cells assessed as reduction in cell viability in presence of 4 Gy irradiation by MTT assay; assay type: cell-based; settings: read-out: Ratio IC50; outline: as §3
HeLa [7] = experiment: Ratio of IC50 for antiproliferative activity against human HeLa cells assessed as reduction in cell viability incubated for 12 hrs to IC50 for antiproliferative activity against human HeLa cells assessed as reduction in cell viability preincubated for 12 hrs followed by 4 Gy irradiation and measured after 60 hrs by MTT assay; assay type: functional; outline: as §2
[8] = Safety index, ratio of IC50 for cytotoxicity against human Ect1 cells assessed as reduction in cell viability to IC50 for antiproliferative activity against human HeLa cells assessed as reduction in cell viability incubated for 12 hrs by MTT assay; assay type: toxicity, cell-based; settings: Ect1 cells versus HeLa cells, read-out: Ratio IC50
Outline: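 Safe index SI0 from MTT assay without irradiation: IC50 in Ect1/E6E7 normal ectocervical cells divided by IC50 in HeLa cells.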

Compound | IC50 [1] [µM] | IC50 (HeLa [2]) [µM] | IC50 (HeLa [3]) [µM] | IC50 [4] [µM] | IC50 (Dihydrofolate reductase) [µM] | selectivity ratio at 60 h [5] | selectivity ratio [6] | Ratio IC50 (HeLa [7]) | selectivity ratio at 12 h [8]
Nc1nc(N)c2nc(-c3ccccc3)c(-c3ccccc3)nc2n1 | 59.3 | 14.8 | 32.6 | 38.1 |  |  |  |  | 
Nc1nc(N)c2nc3c4ccccc4c4ccccc4c3nc2n1 | > 80 | > 80 | > 80 | > 80 | > 50 |  |  |  | 
Nc1nc(N)c2nc(-c3cccs3)c(-c3cccs3)nc2n1 | 10.9 | 2.3 | 4.6 | 5.3 | 1.43 | 2.3 | 2.1 | 2 | 2.5
CN(Cc1cnc2nc(N)nc(N)c2n1)c1ccc(C(=O)N[C@@H](CCC(=O)O)C(=O)O)cc1 [METHOTREXATE] | 2.9 | 0.82 | 1.5 | 1.8 |  |  |  |  | 
Nc1nc(N)c2nc3c4cccnc4c4ncccc4c3nc2n1 | 20 | 6.3 | 9.8 | 13.9 | 5.8 | 2.2 | 1.4 | 1.6 | 2
Nc1nc(N)c2nc(-c3ccco3)c(-c3ccco3)nc2n1 | 40.1 | 14.6 | 24.5 | 19.8 | 10.4 | 1.4 | 2 | 1.7 | 1.6
